Source: ChEMBL document CHEMBL1123825, “Synthesis and activity profiles of new dermorphin-(1-4) peptide analogues” (J Med Chem, 1987)
Non-standard residues stand in square brackets, D forms with d. Residues, ends and D or L forms follow the SMILES beside them. ξ: configuration not given here. Met(O) = CS(=O)CC[C@H](N)C(=O)O; ξA = CC(N)C(=O)O; Sar = CNCC(=O)O

Columns and labels:
[1] = test system: Mus musculus; test: The compound was evaluated for the analgesic activity by tail-flick test after icv administration of compound in mouse; value ranges from […]-[…]; type: functional
[2] = test system: Mus musculus; test: The compound was evaluated for the analgesic activity by tail-flick test after subcutaneous administration of compound in mouse; value ranges from 0.48-1.51; type: functional; details: sc
[3] = test system: Mus musculus; test: Relative potency was determined for the compound with respect to morphine activity (1) after icv administration; type: functional
[4] = test system: Mus musculus; test: Relative potency was determined for the compound with respect to morphine activity (1) after subcutaneous administration; type: functional
[5] = target: Kappa-type opioid receptor (Cavia porcellus, UniProt P41144); test: Evaluated for the inhibition of [3H]EKC binding to Opioid receptor kappa 1 of guinea pig brain
Chain of Kappa-type opioid receptor (P41144 whole entry): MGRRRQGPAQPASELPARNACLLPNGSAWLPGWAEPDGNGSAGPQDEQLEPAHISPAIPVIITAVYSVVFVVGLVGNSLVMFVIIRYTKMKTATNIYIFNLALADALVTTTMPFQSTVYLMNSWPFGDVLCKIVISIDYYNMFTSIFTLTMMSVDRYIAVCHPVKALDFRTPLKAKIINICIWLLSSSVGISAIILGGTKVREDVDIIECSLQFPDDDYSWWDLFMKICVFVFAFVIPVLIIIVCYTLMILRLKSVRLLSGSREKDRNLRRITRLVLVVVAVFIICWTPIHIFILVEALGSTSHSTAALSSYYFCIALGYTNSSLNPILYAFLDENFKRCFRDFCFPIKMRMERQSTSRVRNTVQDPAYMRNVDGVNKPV

[6] = target: Mu-type opioid receptor (Cavia porcellus, UniProt P97266); test: Evaluated for the inhibition of [3H]DAGO binding to mu-receptor of guinea pig brain
Chain of Mu-type opioid receptor (P97266 whole entry): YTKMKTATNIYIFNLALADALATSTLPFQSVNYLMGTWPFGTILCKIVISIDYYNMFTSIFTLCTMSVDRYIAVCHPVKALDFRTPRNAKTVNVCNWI
In short: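 Male guinea pig brain minus cerebellum, homogenized in 50 mM Tris (pH 7.4), preincubated 37 °C for 45 min; 18 mg tissue per tube. [3H]DAGO 0.6 nM, 40 min at 25 °C, then GF/B filtration. Nonspecific binding defined with […] bremazocine. Six or more concentrations, each in triplicate; IC50 by probit analysis.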

[7] = target: Mu-type opioid receptor (Cavia porcellus) (UniProt P97266); test: Relative potency with respect to morphine was evaluated for mu-receptor of guinea pig brain
Chain of Mu-type opioid receptor (Cavia porcellus) (P97266 whole entry): as above

[8] = test system: Mus musculus; test: The compound was evaluated for the analgesic activity by tail-flick test after icv administration of compound in mouse; value ranges from 0.51-9.7; type: functional
[9] = test system: Mus musculus; test: The compound was evaluated for the analgesic activity by tail-flick test after subcutaneous administration of compound in mouse; value ranges from 0.31-1.09; type: functional; details: sc
[10] = test system: Mus musculus; test: The compound was evaluated for the analgesic activity by tail-flick test after icv administration of compound in mouse; value ranges from 11.8-23; type: functional
[11] = test system: Mus musculus; test: The compound was evaluated for the analgesic activity by tail-flick test after subcutaneous administration of compound in mouse; value ranges from 1.40-4.89; type: functional; details: sc
[12] = test system: Mus musculus; test: The compound was evaluated for the analgesic activity by tail-flick test after icv administration of compound in mouse; value ranges from 1.35-3.36; type: functional
[13] = test system: Mus musculus; test: The compound was evaluated for the analgesic activity by tail-flick test after subcutaneous administration of compound in mouse; value ranges from 0.54-0.83; type: functional; details: sc
[14] = test system: Mus musculus; test: The compound was evaluated for the analgesic activity by tail-flick test after icv administration of compound in mouse; value ranges from 12.6-41.7; type: functional
[15] = test system: Mus musculus; test: The compound was evaluated for the analgesic activity by tail-flick test after subcutaneous administration in mouse; value ranges from 2.69-17.0; type: functional; details: sc
[16] = test system: Mus musculus; test: The compound was evaluated for the analgesic activity by tail-flick test after subcutaneous administration of compound in mouse; value ranges from 2.60-17.0; type: functional; details: sc
[17] = test system: Mus musculus; test: The compound was evaluated for the analgesic activity by tail-flick test after icv administration of compound in mouse; value ranges from 5.5-16.3; type: functional
[18] = test system: Mus musculus; test: The compound was evaluated for the analgesic activity by tail-flick test after icv administration of compound in mouse; value ranges from 2.8-12.6; type: functional
[19] = test system: Mus musculus; test: The compound was evaluated for the analgesic activity by tail-flick test after subcutaneous administration of compound in mouse; value ranges from 0.28-0.80; type: functional; details: sc
[20] = test system: Mus musculus; test: The compound was evaluated for the analgesic activity by tail-flick test after icv administration of compound in mouse; value ranges from 34-72; type: functional
[21] = test system: Mus musculus; test: The compound was evaluated for the analgesic activity by tail-flick test after subcutaneous administration of compound in mouse; value ranges from 2.51-17.4; type: functional; details: sc
[22] = test system: Mus musculus; test: The compound was evaluated for the analgesic activity by tail-flick test after subcutaneous administration of compound in mouse; value ranges from 2.92-8.75; type: functional; details: sc
[23] = test system: Mus musculus; test: The compound was evaluated for the analgesic activity by tail-flick test after icv administration of compound in mouse; value ranges from 31-85; type: functional
[24] = test system: Mus musculus; test: The compound was evaluated for the analgesic activity by tail-flick test after subcutaneous administration of compound in mouse; value ranges from 2.64-10.0; type: functional; details: sc
[25] = test system: Mus musculus; test: The compound was evaluated for the analgesic activity by tail-flick test after icv administration of compound in mouse; value ranges from 27-40.8; type: functional
[26] = test system: Mus musculus; test: The compound was evaluated for the analgesic activity by tail-flick test after icv administration of compound in mouse; value ranges from 6.1-11.4; type: functional
[27] = test system: Mus musculus; test: The compound was evaluated for the analgesic activity by tail-flick test after subcutaneous administration of compound in mouse; value ranges from 0.21-1.06; type: functional; details: sc
[28] = test system: Mus musculus; test: The compound was evaluated for the analgesic activity by tail-flick test after subcutaneous administration of compound in mouse; value ranges from 3.48-14.95; type: functional; details: sc
[29] = test system: Mus musculus; test: The compound was evaluated for the analgesic activity by tail-flick test after icv administration of compound in mouse; value ranges from 14.8-58; type: functional
[30] = test system: Mus musculus; test: The compound was evaluated for the analgesic activity by tail-flick test after icv administration of compound in mouse; value ranges from 46.4-120; type: functional
[31] = test system: Mus musculus; test: The compound was evaluated for the analgesic activity by tail-flick test after subcutaneous administration of compound in mouse; value ranges from 26.7-99.1; type: functional; details: sc
[32] = test system: Mus musculus; test: The compound was evaluated for the analgesic activity by tail-flick test after icv administration of compound in mouse; value ranges from 6.6-27.1; type: functional
In short: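 Swiss-Webster mice (23-25 g), tail immersed in 55 °C water, reaction time read before and at various times after icv dosing in saline (4 µL); 10 s cutoff. % analgesia = [(T − T0)/(10 − T0)] × 100. At least four doses, at least eight mice per dose; ED50 estimated at time of peak activity. Opioid specificity checked by naloxone pretreatment (0.5-1 mg/kg sc).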

[33] = test system: Mus musculus; test: The compound was evaluated for the analgesic activity by tail-flick test after icv administration of compound in mouse; value ranges from 2550-4200; type: functional
[34] = species: Mus musculus; test: animal or person; details: Tail, sc

| SMILES | Relative potency [3] | Relative potency [4] | IC50 [5] | IC50 [6] | Relative potency [7] | also measured |
| --- | --- | --- | --- | --- | --- | --- |
| COC(=O)CN(C)C(=O)[C@H](Cc1ccccc1)NC(=O)[C@H](CC[S+](C)[O-])NC(=O)[C@H](Cc1ccc(O)cc1)N=C(N)N (stereo not given in full) | 81 | 14.4 | > 10000 nM | 23 nM | 0.17 | ED50 [1]: 38.1 pmol/mouse; ED50 [2]: 0.75 µmol/kg |
| C[S+]([O-])CC[C@H](NC(=O)[C@H](Cc1ccc(O)cc1)N=C(N)N)C(=O)N[C@@H](Cc1ccccc1)C(=O)NCC(N)=O (stereo not given in full) |  |  | > 10000 nM | 5 nM |  | ED50 [8]: 2 pmol/mouse; ED50 [9]: 0.53 µmol/kg |
| COC(=O)CNC(=O)[C@H](Cc1ccccc1)NC(=O)[C@H](CC[S+](C)[O-])NC(=O)[C@H](Cc1ccc(O)cc1)N=C(N)N (stereo not given in full) |  |  | > 10000 nM | 23.5 nM |  | ED50 [10]: 15.5 pmol/mouse; ED50 [11]: 2.39 µmol/kg |
| C[C@H](NC(=O)[C@@H](N)Cc1ccc(O)cc1)C(=O)N[C@@H](Cc1ccccc1)C(=O)NCC(N)=O (H-YAFG-NH2) |  |  |  |  | 0.11 |  |
| C[S+]([O-])CC[C@H](NC(=O)[C@@H](N)Cc1ccc(O)cc1)C(=O)N[C@@H](Cc1ccccc1)C(=O)NCC(N)=O (stereo not given in full) (H-Y[Met(O)]FG-NH2) |  |  | > 10000 nM | 6.3 nM |  | ED50 [12]: 2.01 pmol/mouse; ED50 [13]: 0.66 µmol/kg |
| C[S+]([O-])CC[C@H](NC(=O)[C@@H](N)Cc1ccc(O)cc1)C(=O)N[C@@H](Cc1ccccc1)C(=O)NCC(=O)O (stereo not given in full) (H-Y[Met(O)]FG-OH) |  |  | > 10000 nM | 61 nM |  | ED50 [14]: 20.5 pmol/mouse; ED50 [15]: 4.64 µmol/kg |
| COC(=O)CNC(=O)[C@H](Cc1ccccc1)NC(=O)[C@H](CC[S+](C)[O-])NC(=O)[C@@H](N)Cc1ccc(O)cc1 (stereo not given in full) (H-Y[Met(O)]FG-OMe) |  |  | > 10000 nM | 5 nM |  | ED50 [16]: 4.21 µmol/kg; ED50 [17]: 10 pmol/mouse |
| CN(CC(N)=O)C(=O)[C@H](Cc1ccccc1)NC(=O)[C@H](CC[S+](C)[O-])NC(=O)[C@@H](N)Cc1ccc(O)cc1 (stereo not given in full) (H-Y[Met(O)]F[Sar]-NH2) | 561 | 22.5 | > 10000 nM | 6 nM | 0.67 | ED50 [18]: 5.5 pmol/mouse; ED50 [19]: 0.48 µmol/kg |
| CN(CC(=O)O)C(=O)[C@H](Cc1ccccc1)NC(=O)[C@H](CC[S+](C)[O-])NC(=O)[C@@H](N)Cc1ccc(O)cc1 (stereo not given in full) (H-Y[Met(O)]F[Sar]-OH) | 67 | 2.3 | > 10000 nM | 77 nM | 0.05 | ED50 [20]: 45.8 pmol/mouse; ED50 [21]: 4.63 µmol/kg |
| COC(=O)CN(C)C(=O)[C@H](Cc1ccccc1)NC(=O)[C@H](CC[S+](C)[O-])NC(=O)[C@@H](N)Cc1ccc(O)cc1 (stereo not given in full) (H-Y[Met(O)]F[Sar]-OMe) | 64 | 2.7 | > 10000 nM | 6 nM | 0.67 | ED50 [22]: 4.05 µmol/kg; ED50 [23]: 47.9 pmol/mouse |
| CC(NC(=O)[C@H](Cc1ccccc1)NC(=O)[C@H](CC[S+](C)[O-])NC(=O)[C@@H](N)Cc1ccc(O)cc1)C(N)=O (stereo not given in full) (H-Y[Met(O)]F[ξA]-NH2) | 93 | 2.5 | > 10000 nM | 17 nM | 0.24 | ED50 [24]: 4.38 µmol/kg; ED50 [25]: 33 pmol/mouse |
| CC(NC(=O)[C@H](Cc1ccccc1)NC(=O)[C@H](CC[S+](C)[O-])NC(=O)[C@@H](N)Cc1ccc(O)cc1)C(=O)O (stereo not given in full) (H-Y[Met(O)]F[ξA]-OH) |  |  | > 10000 nM | 120 nM |  | ED50 [26]: 8.4 pmol/mouse; ED50 [27]: 0.36 µmol/kg |
| COC(=O)C(C)NC(=O)[C@H](Cc1ccccc1)NC(=O)[C@H](CC[S+](C)[O-])NC(=O)[C@@H](N)Cc1ccc(O)cc1 (stereo not given in full) (H-Y[Met(O)]F[ξA]-OMe) |  |  | > 10000 nM | 9 nM |  | ED50 [28]: 5.16 µmol/kg; ED50 [29]: 18.2 pmol/mouse |
| C[C@@H](NC(=O)[C@@H](N)Cc1ccc(O)cc1)C(=O)N[C@@H](Cc1ccccc1)C(=O)NCC(N)=O (H-Y[dA]FG-NH2) [listing 1 of 2 here] |  |  | > 10000 nM | 36.7 nM |  |  |
| C[C@@H](NC(=O)[C@@H](N)Cc1ccc(O)cc1)C(=O)N[C@@H](Cc1ccccc1)C(=O)NCC(N)=O (H-Y[dA]FG-NH2) [listing 2 of 2 here] | 45 | 0.2 |  |  |  | ED50 [30]: 68.8 pmol/mouse; ED50 [31]: 60.3 µmol/kg |
| C[C@@H](NC(=O)[C@@H](N)Cc1ccc(O)cc1)C(=O)N[C@@H](Cc1ccccc1)C(=O)NCC(=O)N[C@@H](Cc1ccc(O)cc1)C(=O)N1CCC[C@H]1C(=O)N[C@@H](CO)C(N)=O [DERMORPHIN] |  |  | > 10000 nM | 5.7 nM |  | ED50 [32]: 11.4 pmol/mouse |
| CN1CC[C@]23c4c5ccc(O)c4O[C@H]2[C@@H](O)C=C[C@H]3[C@H]1C5 [MORPHINE] |  |  |  |  |  | ED50 [33]: 3090 pmol/mouse; ED50 [34]: 10.8 µmol/kg |
